# Bioassay records (PubChem BioAssay)
# This excerpt belongs to a sample that is enriched for hits.
# GSK3B inh: human GSK3beta kinase inhibitors, primary screen, biochemical, cell-free homogeneous, HTS; Glycogen synthase kinase-3 beta (Homo sapiens), P49841; GST-GSK3beta kinase, ADP-Glo luminescence, 60 min; stronger effect = lower value; activity score (negative = inhibition), % at 10 µM; actives 0.038% (n = 300,000); AID 2097, 2009;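 active means more than half of replicate wells score below -50%, meaning over 50% inhibition versus plate controls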;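 further: 0% = median DMSO wells and -100% = median GW8510 positive control wells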
#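 Test system – GST-tagged human GSK3beta kinase, cell-free · Incubation – 60 min enzyme reaction, room temperature · Signal – ADP-Glo luminescence · Also added – peptide substrate and ATP at 25 µM · Controls – DMSO neutral wells and GW8510 at 20 µM as positive · Buffer or medium – Tris/MgCl2 kinase buffer · Measure – Luminescence-derived activity versus plate DMSO and GW8510 wells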
# CDK5 p35 inh: inhibitors of human CDK5/p35 kinase, primary screen, biochemical, single concentration; Recombinant CDK5/p35, ADP-Glo luminescence, 60 min; AID 488839, 2010; actives 0.01% (n = 330,000); inhibition, % at 10 µM;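 active means highest replicate inhibition of at least 50% and at least 75% of replicates reaching 50%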;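 further: plate controls were DMSO neutral control for no effect and GW8510 at 10 µM for full effect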
# Dyrk1A ADPGlo: rat Dyrk1A kinase inhibitors, primary screen, biochemical, single point, plate reader | ADP-Glo luminescence, NFATc1 peptide | inhibition, % at 12.5 µM | actives 0.43% (n = 310,000) | AID 504441, 2011; in the data active means inhibition above about 50%;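 further: plate controls were vehicle with enzyme for no effect and no enzyme for full effect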
# GSK3 alpha inh: blockers of GSK3A enzyme activity – biochemical, luminescence, cell-free homogeneous, HTS, primary screen; Glycogen synthase kinase-3 alpha (Homo sapiens), P49840; AID 2650, 2010; actives 0.1% (n = 320,000); inhibition, % at 10 µM; GSK-3 alpha kinase, ADP-Glo luminescence, 60 min;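 active means more than half of replicates show inhibition above 20%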;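 further: GST-tagged GSK-3 alpha with peptide substrate and 25 µM ATP; 0% = DMSO neutral wells and 100% = GW8510 positive control wells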
# STK33 kinase inh: inhibitors of purified STK33 kinase, primary screen, biochemical, ADP-Glo luminescence, homogeneous, cell-free; Serine/threonine-protein kinase 33 (Homo sapiens), Q9BYT3; MBP phosphorylation; actives 0.073% (n = 320,000); AID 2661, 2010; inhibition, % at 10 µM;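 active means inhibition at or above 25%, using the most active replicate where run in duplicate; inactive means inhibition below 25%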
# Target sequence (Q9BYT3 whole entry, looked up): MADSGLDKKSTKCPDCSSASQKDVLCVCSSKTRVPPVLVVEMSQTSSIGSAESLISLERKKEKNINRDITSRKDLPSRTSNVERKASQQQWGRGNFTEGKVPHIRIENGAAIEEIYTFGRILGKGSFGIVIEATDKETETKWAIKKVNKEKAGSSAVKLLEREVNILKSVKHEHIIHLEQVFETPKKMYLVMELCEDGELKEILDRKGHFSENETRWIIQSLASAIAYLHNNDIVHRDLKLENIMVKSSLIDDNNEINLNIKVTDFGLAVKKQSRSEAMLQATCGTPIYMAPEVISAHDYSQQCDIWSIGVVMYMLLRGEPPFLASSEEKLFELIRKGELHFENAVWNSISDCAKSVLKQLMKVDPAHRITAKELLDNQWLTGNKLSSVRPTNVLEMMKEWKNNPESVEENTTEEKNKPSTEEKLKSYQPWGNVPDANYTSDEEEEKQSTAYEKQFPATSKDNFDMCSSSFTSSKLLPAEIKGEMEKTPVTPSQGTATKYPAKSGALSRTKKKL
# * = called active by the depositor; nt = no result given; ! = repeats disagree.
SMILES,GSK3B inh,CDK5 p35 inh,Dyrk1A ADPGlo,GSK3 alpha inh,STK33 kinase inh
Cn1c(N=Nc2ccccc2)nc2ccccc21,-22,38,29,27,34*
Brc1ccc2[nH]c3c(c2c1)CCC3,-2,0,nt,-2,1
CCc1ccc(/C=C2\SC(N3CCCC3)=NC2=O)cc1,0,1,nt,0,0
COc1cc(/C=N/NC(=O)c2sc(N)c(C#N)c2C)cc(Br)c1O,-11,1,6,62*,1
Fc1ccc(-c2cnc[nH]2)cc1,3,1,12,7,29*
O=C(CN1C(=O)NC(Cc2c[nH]c3ccccc23)C1=O)NCCc1ccc(F)cc1 (centres undefined),1,1,2,2,-1
COc1ccc(NC(=O)c2cc([N+](=O)[O-])ccc2O)cc1,1,2,32,0,37*
Cc1cc(O)c(C=O)c2c1C(=O)Oc1c(CO)c(O)c3c(c1O2)C(O)OC3=O (centres undefined),nt,7,51*,6,57*
CCN(CC)Cc1c(C(=O)N/N=C/c2ccccn2)nnn1-c1nonc1N,-54*,1,-6,60*,1
CC(C)(C)OC(=O)N1CCC(NC(=O)c2[nH]cnc2C(=O)Nc2ccon2)CC1,nt,0,-7,72*,-1
O=C(c1ccc2c3n(nc2c1)-c1ccccc1CO3)N1CCCCC1,-19,34,44,32,27*
COc1ccc(-c2oc3cc(OC(C)=O)cc(OC(C)=O)c3c(=O)c2OC)cc1,nt,1,nt,nt,nt
C#CCOCCOCCOCCNc1nc(N2CCN(C(=O)CCCCCCCCCCNC(=O)[C@H](CCCCN)n3cc(CCO)nn3)CC2)nc(N2CCN(C(=O)CCCCCCCCCCNC(=O)[C@H](CCCN=C(N)N)n3cc(C[C@@H](C)CC)nn3)CC2)n1,nt,9,19,19,14
Cc1cc(N2CCN(C)CC2)nc2ccc(NC(=O)c3ccc(Br)o3)cc12,-5,1,10,0,34*
COC(=O)C1C(=O)C(C(=O)c2ccccc2)C(=O)CC1(C)C (centres undefined),2,2,11,-3,-2
CN(C)C/C=C/C(=O)Nc1cccc(-c2c[nH]c3ncnc(Oc4ccc(NC(=O)CC(=O)Nc5ccc(F)cc5)cc4F)c23)c1,nt,0,68*,2,62*
COc1cccc(/C=C2\Oc3cc(OCC(=O)N4Cc5ccccc5C[C@H]4C(=O)O)ccc3C2=O)c1,1,1,16,5,15
N#C/C(=N\Nc1c(Cl)cccc1Cl)C(=O)NN,-24,-6,5,75*,14
COc1cc2c(cc1NC(=O)C(C)NCc1ccccc1)oc1ccccc12 (centres undefined),2,-1,-4,0,-1
CN(Cc1c(C(=O)N/N=C/c2ccc(O)cc2)nnn1-c1nonc1N)c1ccccc1,2,0,37,75*,6
COc1cccc(C(=O)O/N=C(\N)c2ccccn2)c1,nt,41,40,46,37*
COc1ccc(-c2nc(-c3ccccn3)ncc2S(C)(=O)=O)cc1,2,0,-3,nt,-2
COc1cc(/C=N/NC(=O)c2nnn(-c3nonc3N)c2-c2cccs2)ccc1O,1,-2,48,75*,4
CSc1nc(SCC(=O)NCC2CCCO2)c2c3c(sc2n1)CN(C)CC3 (centres undefined),-29,nt,nt,57*,2
C=CC(=O)Nc1cccc(Nc2nc(N[C@H]3CC[C@H](N(C)C)CC3)nc3c2ncn3C(C)C)c1,nt,83*,88*,nt,nt
SMILES,GSK3B inh,CDK5 p35 inh,Dyrk1A ADPGlo,GSK3 alpha inh,STK33 kinase inh
CCc1ccc(C(=O)Nc2nc(C)cs2)s1,-4,1,8,1,1
COc1ccccc1/C=C/C=N/NC(=O)CCn1cnc2ccccc21,2,4,10,-4,0
COc1cc(/C=N/n2c(-c3n[nH]c4c3CCC4)n[nH]c2=S)ccc1O,0,4,-5,16,40*
CC(C)(C)C1=NN=C2c3ccccc3C(=O)C21 (centres undefined),-3,1,1,10,30*
COc1ccc(-c2nc(-c3ccccn3)no2)cc1,-20,23,35,33,29*
c1ccc(-c2nc3ccccc3c3nncn23)cc1,3,-2,-6,0,-1
Cc1cc(C(=O)CSc2nncs2)c(C)n1Cc1ccco1,2,0,-2,2,1
COc1cc(/C=N/n2c(-c3ccccc3)n[nH]c2=S)ccc1O,1,6,39,5,46*
Cn1c(SCc2nnc(-c3ccc(F)cc3)o2)nnc1C1COc2ccccc2O1 (centres undefined),-44,2,12,60*,-1
COc1ccc(CNc2ncnc3cc(Cl)ccc23)cc1OC,1,-1,1,nt,nt
CCOC(=O)c1cnc2ccc(Cl)cc2c1N1CCN(C)CC1,-42,3,35,64*,4
COc1cc(/C=N/Nc2cc(C)nc(N)n2)ccc1O,2,2,8,0,2
CC(C)NC(=O)Nc1cccc2c1O[C@H](CN(C)C(=O)NC1CCCCC1)[C@@H](C)CN([C@H](C)CO)C2=O,nt,1,9,-3,-1
O=c1c(OC2OC(CO)C(O)C(O)C2OC2OC(CO)C(O)C(O)C2OC2OC(CO)C(O)C(O)C2O)c(-c2ccc(O)c(O)c2)oc2cc(O)cc(O)c12 (centres undefined),nt,-1,26,1,0
CC(=O)c1cc(O)c2ccccc2c1O,1,4,62*,-3,-1
CCCn1nc(NC(=O)C(C)(C)C)c2cc3cc(OC)ccc3nc21,-42,10,32,66*,1
CC(=O)/C(=N\Nc1ccccc1)Oc1ccc([N+](=O)[O-])cc1,0,-2,1,-1,-1
COc1ccc(Nc2nc(N)c(C(=O)c3ccc(F)cc3)s2)cc1,-45,6,-3,62*,3
CSc1nc2ncc3c(n2n1)CC1c2ccccc2CCN1C3=O (centres undefined),-27,-2,0,72*,0
O=S(=O)(c1cnc[nH]1)N1CCN(c2ccc(F)cc2)CC1,2,0,-2,-5,0
Nc1nc(Nc2cccc(F)c2)nc(N2CCOCC2)c1[N+](=O)[O-],-19,5,34,24,5
O=C(Nc1ccccc1)P(=O)(O)c1ccccc1,nt,0,1,nt,nt
C#CCOCCOCCOCCNc1nc(N2CCN(C(=O)CCCCCCCCCCNC(=O)[C@H]([C@@H](C)CC)n3cc(CCCCN=C(N)N)nn3)CC2)nc(N2CCN(C(=O)CCCCCCCCCCNC(=O)[C@H](CCCCN)n3cc(C[C@@H](C)CC)nn3)CC2)n1,nt,nt,nt,17,30*
COCCNc1nc(N)c([N+](=O)[O-])c(NCC2CCCO2)n1 (centres undefined),-53*,1,34,68*,0
N/C(=N\OC(=O)c1ccc2c(c1)OCO2)c1cccc([N+](=O)[O-])c1,1,-1,5,0,4
CN1CCc2c(sc3c2c(=O)n(-c2ccccc2)c2n[nH]c(=S)n32)C1,-50*,0,47,80*,36*
CN(C)Cc1c(C(=O)N/N=C/c2ccncc2)nnn1-c1nonc1N,-29,1,12,64*,0
